Results reported in paper PMC4002122 (Chemical Research in Toxicology, 2014).

Columns and labels:
Type in all cases: in vitro ADME
UGT2B4 = target: T1, UGT2B4 (Homo sapiens, UniProt P06133); test: Screening of recombinant UGT2B4 for glucuronidation activity; conditions: 250 μM substrate, 5 μg protein, 60 min, 37 °C
T1 sequence (P06133 24-528): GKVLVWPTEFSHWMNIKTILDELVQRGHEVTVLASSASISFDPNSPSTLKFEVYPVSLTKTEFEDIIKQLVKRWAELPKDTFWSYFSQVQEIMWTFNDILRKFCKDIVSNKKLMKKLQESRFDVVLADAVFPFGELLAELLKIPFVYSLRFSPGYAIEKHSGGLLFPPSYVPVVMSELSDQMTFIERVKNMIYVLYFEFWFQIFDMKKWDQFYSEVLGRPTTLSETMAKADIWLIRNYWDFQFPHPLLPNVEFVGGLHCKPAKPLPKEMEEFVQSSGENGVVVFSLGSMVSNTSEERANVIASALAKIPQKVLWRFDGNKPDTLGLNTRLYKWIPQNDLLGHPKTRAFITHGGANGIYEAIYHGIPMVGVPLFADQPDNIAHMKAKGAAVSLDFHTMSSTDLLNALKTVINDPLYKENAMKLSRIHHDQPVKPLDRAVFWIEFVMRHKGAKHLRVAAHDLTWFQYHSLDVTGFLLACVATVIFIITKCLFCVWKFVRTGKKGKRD
In short: (§1)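 UGT1A1, 1A3, 1A4 and 1A6–1A10 were His-tagged and expressed in baculovirus-infected Sf9 cells; UGT2B4, 2B7, 2B15 and 2B17 were commercial membranes run per supplier protocol. 5 μg membrane protein with 250 μM substrate, 2 mM UDP-GlcUA, Tris–HCl pH 7.4, MgCl2, saccharolactone, 2% DMSO; 37 °C, 60 min; no-substrate controls. Products measured by HPLC-UV/vis; β-glucuronidase hydrolysis separated O- from carboxyl glucuronides.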

UGT1A4 = target: T2, UGT1A4 (Homo sapiens, UniProt P22310); test: Screening of recombinant UGT1A4 for glucuronidation activity; conditions: 250 μM substrate, 5 μg protein, 60 min, 37 °C
T2 sequence (P22310 29-534): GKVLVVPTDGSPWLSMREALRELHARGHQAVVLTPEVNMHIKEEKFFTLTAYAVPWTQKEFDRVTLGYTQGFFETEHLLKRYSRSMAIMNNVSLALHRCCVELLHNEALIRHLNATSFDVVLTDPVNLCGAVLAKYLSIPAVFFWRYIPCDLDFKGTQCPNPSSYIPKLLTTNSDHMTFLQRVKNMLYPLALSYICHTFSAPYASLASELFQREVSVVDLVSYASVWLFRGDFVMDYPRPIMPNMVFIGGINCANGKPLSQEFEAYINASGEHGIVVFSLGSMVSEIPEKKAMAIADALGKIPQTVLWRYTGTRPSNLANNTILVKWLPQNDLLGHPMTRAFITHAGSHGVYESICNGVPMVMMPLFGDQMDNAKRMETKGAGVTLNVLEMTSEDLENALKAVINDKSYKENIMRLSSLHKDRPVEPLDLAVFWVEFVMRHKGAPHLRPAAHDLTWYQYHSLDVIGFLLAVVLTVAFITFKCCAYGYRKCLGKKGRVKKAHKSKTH
In short: as §1

UGT1A7 [1] = target: T3, UGT1A7 (Homo sapiens, UniProt Q9HAW7); test: Screening of recombinant UGT1A7 for glucuronidation activity; conditions: 250 μM substrate, 5 μg protein, 60 min, 37 °C
T3 sequence (Q9HAW7 26-530): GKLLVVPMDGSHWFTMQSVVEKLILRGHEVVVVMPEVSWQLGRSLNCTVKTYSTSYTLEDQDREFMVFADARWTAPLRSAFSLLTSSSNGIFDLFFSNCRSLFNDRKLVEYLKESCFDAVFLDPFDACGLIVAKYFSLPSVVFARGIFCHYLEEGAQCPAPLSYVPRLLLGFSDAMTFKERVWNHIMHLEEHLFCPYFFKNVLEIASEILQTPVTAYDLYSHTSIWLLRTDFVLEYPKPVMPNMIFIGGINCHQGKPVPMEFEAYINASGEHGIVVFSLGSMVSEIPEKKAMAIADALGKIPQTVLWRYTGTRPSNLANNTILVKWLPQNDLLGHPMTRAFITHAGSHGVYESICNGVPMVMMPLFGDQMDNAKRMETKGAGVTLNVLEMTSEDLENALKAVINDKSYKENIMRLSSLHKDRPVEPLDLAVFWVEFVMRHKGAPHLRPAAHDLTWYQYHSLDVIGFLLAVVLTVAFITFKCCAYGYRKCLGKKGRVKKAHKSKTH
In short: as §1

UGT2B15 = target: T4, UGT2B15 (Homo sapiens, UniProt P54855); test: Screening of recombinant UGT2B15 for glucuronidation activity; conditions: 250 μM substrate, 5 μg protein, 60 min, 37 °C
T4 sequence (P54855 24-530): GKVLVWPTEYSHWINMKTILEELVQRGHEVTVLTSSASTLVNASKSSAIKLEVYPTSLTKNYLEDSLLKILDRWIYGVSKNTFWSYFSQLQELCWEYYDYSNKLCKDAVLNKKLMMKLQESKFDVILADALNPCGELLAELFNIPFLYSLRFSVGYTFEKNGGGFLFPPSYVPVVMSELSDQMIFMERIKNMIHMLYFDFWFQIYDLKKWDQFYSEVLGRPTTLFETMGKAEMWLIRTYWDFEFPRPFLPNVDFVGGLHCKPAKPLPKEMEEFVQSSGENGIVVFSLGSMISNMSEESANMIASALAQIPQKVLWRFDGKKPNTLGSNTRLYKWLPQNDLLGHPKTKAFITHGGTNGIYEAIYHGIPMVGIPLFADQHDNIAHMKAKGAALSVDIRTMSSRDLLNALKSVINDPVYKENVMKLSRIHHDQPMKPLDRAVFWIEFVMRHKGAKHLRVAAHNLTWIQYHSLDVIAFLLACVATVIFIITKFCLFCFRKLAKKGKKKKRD
In short: as §1

UGT1A8 = target: T5, UGT1A8 (Homo sapiens, UniProt Q9HAW9); test: Screening of recombinant UGT1A8 for glucuronidation activity; conditions: 250 μM substrate, 5 μg protein, 60 min, 37 °C
T5 sequence (Q9HAW9 26-530): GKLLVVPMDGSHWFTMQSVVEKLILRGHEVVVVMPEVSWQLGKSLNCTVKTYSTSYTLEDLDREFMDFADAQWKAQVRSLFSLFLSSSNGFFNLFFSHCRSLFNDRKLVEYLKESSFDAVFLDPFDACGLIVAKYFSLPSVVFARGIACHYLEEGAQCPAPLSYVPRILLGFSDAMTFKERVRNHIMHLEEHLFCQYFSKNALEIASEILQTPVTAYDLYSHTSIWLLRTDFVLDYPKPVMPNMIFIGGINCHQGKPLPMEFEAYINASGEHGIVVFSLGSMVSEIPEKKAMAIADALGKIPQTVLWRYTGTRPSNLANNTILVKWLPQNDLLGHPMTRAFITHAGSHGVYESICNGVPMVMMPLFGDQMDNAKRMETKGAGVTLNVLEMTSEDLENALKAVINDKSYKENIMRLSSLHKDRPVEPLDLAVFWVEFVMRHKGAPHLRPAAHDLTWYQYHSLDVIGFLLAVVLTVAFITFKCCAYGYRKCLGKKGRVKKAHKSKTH
In short: as §1

UGT1A7 [2] = target: T3, UGT1A7; test: Steady state kinetics of glucuronidation by recombinant UGT1A7

Row | glucuronidation activity (glucuronide formed) (UGT2B4) | glucuronidation activity (glucuronide formed) (UGT1A4) | glucuronidation activity (glucuronide formed) (UGT1A7 [1]) | glucuronidation activity (glucuronide formed) (UGT2B15) | glucuronidation activity (glucuronide formed) (UGT1A8) | NI-12a-COO-gluc formation (UGT1A7 [2]; COO-glucuronide) | Ks (UGT1A7 [2]; NI-12a-O-gluc formation, USI model) [µM] | NI-ST-05–N–O-gluc formation (UGT1A7 [2]; N–O-glucuronide) | SMILES | kinetic model (UGT1A7 [2]; NI-12a-O-gluc formation)
1 | No activity | No activity | No activity | No activity | No activity | – | – | – | COc1cc(/C=C/c2cc([N+](=O)[O-])c(O)c([N+](=O)[O-])c2)cc(OC)c1 [DNR-1, (E)-4-(3,5-dimethoxystyryl)-2,6-dinitrophenol] | –
2 | – | not active | only the hydroxyl metabolite | – | only the hydroxyl metabolite | not produced | 242 ± 133 | – | COc1ccc(/C=C(/C(=O)O)c2cc(OC)c(OC)c(OC)c2)cc1O [NI-12a, (E)-3-(3-hydroxy-4-methoxyphenyl)-2-(3,4,5-trimethoxyphenyl)acrylic acid] | uncompetitive substrate inhibition and USI
3 | inactive | inactive | inactive | inactive | inactive | – | – | not produced | COc1ccc(C=Cc2cc(OC)cc(OC)c2/C=N/O)cc1 [NI-ST-05, (E)-2,4-dimethoxy-6-(4-methoxystyryl)benzaldehyde oxime] | –
